Molecules are shown by their SMILES.

Test [1] has as its system Rattus norvegicus. Nature of the test: Change in heart rate after iv administration of 12 uM/kg in anesthetized rats. Type of test: functional.
The subject of test [2] is Rattus norvegicus. Nature of the test: Change in systolic blood pressure after iv administration of 12 uM/kg in anesthetized rats. Type of test: functional, Artery. The gist of the method:
(§1)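 Doses were 4.12 µM/kg (two agents), guanethidine 25, clonidine 0.108, hexamethonium 12, reserpine 8, papaverine 5 and histamine […]. Peak changes in systolic BP or HR were recorded.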

Test [3] concerns Rattus norvegicus. Nature of the test: Maximum rate of rise of the left ventricular isovolumetric pressure was measured after iv administration of 12 uM/kg in anesthetized rats. The test is classed as functional, Heart left ventricle.
The test system of test [4] is Rattus norvegicus. Description: Change in diastolic blood pressure after iv administration of 12 uM/kg in anesthetized rats. Type of test: functional, Artery.
The subject of test [5] is Rattus norvegicus. Description: Change in heart rate after iv administration of 25 uM/kg in anesthetized rats. Type of test: functional.
Test [6] deals with Rattus norvegicus. Nature of the test: Change in diastolic blood pressure after iv administration of 25 uM/kg in anesthetized rats. The test is classed as functional, Artery.
For test [7], the system named is Rattus norvegicus. Description: Change in systolic blood pressure after iv administration of 25 uM/kg in anesthetized rats. Type of test: functional, Artery. Summed up:
as §1

Test [8] has as its system Rattus norvegicus. Description: Maximum rate of rise of the left ventricular isovolumetric pressure was measured after iv administration of 25 uM/kg in anesthetized rats; ratio given for dP/dt. Type of test: functional, Heart left ventricle.
Test [9] relates to Rattus norvegicus. Nature of the test: Maximum rate of rise of the left ventricular isovolumetric pressure was measured after iv administration of 8 uM/kg in anesthetized rats; ratio given for dP/dt. The test is classed as functional, Heart left ventricle.
Test [10] deals with Rattus norvegicus. Nature of the test: Change in heart rate after iv administration of 8 uM/kg in anesthetized rats. Type of test: functional. The gist of the method: as §1
Test [11] deals with Rattus norvegicus. Description: Change in diastolic blood pressure after iv administration of 8 uM/kg in anesthetized rats. The test is classed as functional, Artery.
Test [12] has as its system Rattus norvegicus. Description: Change in systolic blood pressure after iv administration of 8 uM/kg in anesthetized rats. The test is classed as functional, Artery.
Test [13] relates to Rattus norvegicus. Nature of the test: Change in systolic blood pressure after iv administration of 0.625 ug/kg in anesthetized rats.
Test [14] concerns Rattus norvegicus. Description: Change in heart rate after iv administration of 0.625 ug/kg in anesthetized rats.
Test [15] deals with Rattus norvegicus. Nature of the test: Maximum rate of rise of the left ventricular isovolumetric pressure was measured after iv administration of 0.625 mg/kg in anesthetized rats. The test is classed as functional, Heart left ventricle.
The test system of test [16] is Rattus norvegicus. Nature of the test: Change in diastolic blood pressure after iv administration of 0.625 mg/kg in anesthetized rats. Type of test: functional, Artery.
Test [17] has as its system Rattus norvegicus. Nature of the test: Change in systolic blood pressure after iv administration of 5 uM/kg in anesthetized rats. The test is classed as functional, Artery.
Test [18] deals with Rattus norvegicus. Description: Change in diastolic blood pressure after iv administration of 5 uM/kg in anesthetized rats. The test is classed as functional, Artery.
Test [19] has as its system Rattus norvegicus. Description: Change in heart rate after iv administration of 5 uM/kg in anesthetized rats. Type of test: functional. Summed up:
as §1

The test system of test [20] is Rattus norvegicus. Description: Maximum rate of rise of the left ventricular isovolumetric pressure was measured after iv administration of 5 uM/kg in anesthetized rats; ratio given for dP/dt. Type of test: functional, Heart left ventricle.
In test [21] the test system is Rattus norvegicus. Nature of the test: Change in systolic blood pressure after iv administration of 2.5 mg/kg in anesthetized rats. Type of test: functional, Artery.
The test system of test [22] is Rattus norvegicus. Nature of the test: Change in heart rate after iv administration of 2.5 ug/kg in anesthetized rats.
In test [23] the test system is Rattus norvegicus. Description: Maximum rate of rise of the left ventricular isovolumetric pressure was measured after iv administration of 2.5 mg/kg in anesthetized rats; ratio given for dP/dt. Type of test: functional, Heart left ventricle.
In test [24] the test system is Rattus norvegicus. Nature of the test: Change in diastolic blood pressure after iv administration of 2.5 ug/kg in anesthetized rats.
Test [25] relates to Rattus norvegicus. Description: Change in heart rate after iv administration of 1 mg/kg in anesthetized rats. The test is classed as functional.
For test [26], the system named is Rattus norvegicus. Nature of the test: Maximum rate of rise of the left ventricular isovolumetric pressure was measured after iv administration of 1 mg/kg in anesthetized rats. The test is classed as functional, Heart left ventricle.
Test [27] concerns Rattus norvegicus. Description: Change in systolic blood pressure after iv administration of 1 mg/kg in anesthetized rats. Type of test: functional, Artery.
The subject of test [28] is Rattus norvegicus. Nature of the test: Change in diastolic blood pressure after iv administration of 1 mg/kg in anesthetized rats. The test is classed as functional, Artery.

Consider `C[N+](C)(C)CCCCCC[N+](C)(C)C.[Cl-].[Cl-]` [HEXAMETHONIUM CHLORIDE], for which the Heart rate in the test with Rattus norvegicus [1] is listed as -46 beats min-1. The BP in the test on Rattus norvegicus [2] was -48 mmHg; in the test on Rattus norvegicus [4] it was -40 mmHg. In addition, the dP/dt in the test on Rattus norvegicus [3] was -4421 mmHg s-1.

Consider `N=C(N)NCCN1CCCCCCC1` [GUANETHIDINE], for which the Heart rate in the test with Rattus norvegicus [5] was -24 beats min-1. The BP in the test with Rattus norvegicus [6] is listed as -22 mmHg; in the test with Rattus norvegicus [7] it was -29 mmHg. For the same compound, in the test with Rattus norvegicus [8], the dP/dt was -1090 mmHg s-1.

Take `COC(=O)[C@H]1[C@H]2C[C@@H]3c4[nH]c5cc(OC)ccc5c4CCN3C[C@H]2C[C@@H](OC(=O)c2cc(OC)c(OC)c(OC)c2)[C@@H]1OC` [RESERPINE]: the dP/dt with Rattus norvegicus [9] is given as -1438 mmHg s-1. Further, the Heart rate with Rattus norvegicus [10] is given as -51 beats min-1. The BP in the test on Rattus norvegicus [11] is given as -29 mmHg; in the test on Rattus norvegicus [12], -35 mmHg.

With `CC(C)NCC(O)c1ccc(O)c(O)c1` (configuration not stated) [ISOPROTERENOL], the BP is given as -20 mmHg with Rattus norvegicus [13] and -31 mmHg with Rattus norvegicus [16]. Moreover, in the test on Rattus norvegicus [14], the Heart rate is listed as 46 beats min-1. Moreover, the dP/dt in the test on Rattus norvegicus [15] amounted to 9844 mmHg s-1.

Consider `COc1ccc(Cc2nccc3cc(OC)c(OC)cc23)cc1OC` [PAPAVERINE], for which the values for the BP in the test on Rattus norvegicus [17] and in the test on Rattus norvegicus [18] were -20 mmHg and -15 mmHg, respectively. In addition, in the test on Rattus norvegicus [19], the Heart rate is -18 beats min-1. Moreover, in the test with Rattus norvegicus [20], the dP/dt is listed as -1204 mmHg s-1.

`CC(=O)OCC[N+](C)(C)C` [ACETYLCHOLINE]: the BP is -25 mmHg in the test with Rattus norvegicus [21] and -31 mmHg in the test with Rattus norvegicus [24]. For the same compound, the Heart rate in the test with Rattus norvegicus [22] was -27 beats min-1. The dP/dt with Rattus norvegicus [23] is -4451 mmHg s-1.

`NC[C@H](O)c1ccc(O)c(O)c1` [NOREPINEPHRINE] returned a Heart rate in the test with Rattus norvegicus [25] of 28 beats min-1. This compound yielded a dP/dt with Rattus norvegicus [26] of 5564 mmHg s-1. In addition, the BP with Rattus norvegicus [27] came to 43 mmHg; with Rattus norvegicus [28] it was 25 mmHg.

`CNC[C@H](O)c1ccc(O)c(O)c1` [EPINEPHRINE]: the Heart rate in the test with Rattus norvegicus [25] is listed as 41 beats min-1. The dP/dt in the test with Rattus norvegicus [26] stood at 8416 mmHg s-1. The results for the BP in the test with Rattus norvegicus [27] and in the test on Rattus norvegicus [28] were 25 mmHg and 16 mmHg, respectively.

For the origin of these results see ChEMBL document CHEMBL1132342, “Novel hypotensive agents from Verbesina caracasana. 6. Synthesis and pharmacology of caracasandiamide” (1999).
